Measurements: ChEMBL document CHEMBL2040781, “Design, synthesis, and biological evaluation of chromone-based p38 MAP kinase inhibitors” (J Med Chem, 2011)
Active and inactive are the calls of the source. The rule behind the calls is not given here.

Experiments:
[1] = target: SRSF protein kinase 1 (Homo sapiens) (UniProt Q96SB4); assay: Inhibition of human SRPK1 assessed as remaining activity at 0.8 uM after 40 mins by scintillation counting
[2] = target: T1, Mitogen-activated protein kinase 14 (Homo sapiens, UniProt Q16539); assay: Inhibition of anisomycin-induced p38alpha MAPK signalling in human MCF7 cells assessed as inhibition of ATF2 activation at 0.5 uM after 30 mins by SDS PAGE analysis; format: cell-based
T1 sequence (Q16539 whole entry): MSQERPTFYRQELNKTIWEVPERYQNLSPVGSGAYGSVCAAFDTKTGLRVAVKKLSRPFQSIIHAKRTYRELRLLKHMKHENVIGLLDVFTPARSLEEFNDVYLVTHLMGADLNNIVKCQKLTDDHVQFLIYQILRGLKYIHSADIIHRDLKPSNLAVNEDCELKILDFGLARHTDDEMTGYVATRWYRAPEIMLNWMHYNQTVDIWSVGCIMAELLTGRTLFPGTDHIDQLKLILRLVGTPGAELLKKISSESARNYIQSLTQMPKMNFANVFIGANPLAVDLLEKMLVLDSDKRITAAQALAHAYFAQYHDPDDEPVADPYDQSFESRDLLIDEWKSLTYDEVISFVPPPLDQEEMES
In short: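 MCF-7 cells were preincubated with the compound at the indicated doses for 30 min, then stimulated with 10 μg/mL anisomycin for another 30 min. Total cell lysates were resolved by SDS-PAGE and immunoblotted with antibodies against phosphorylated ATF2, p38 and HSP27, with tubulin as the loading control.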

MDA-MB-436 = assay: Antiproliferative activity against human MDA-MB-436 cells at 1 uM after 4 hrs by prestoblue cell viability assay; format: functional, cell-based
MCF7 [3] = assay: Potentiation of anisomycin-mediated cytotoxicity in human MCF7 cells at 1 uM after 4 hrs by prestoblue cell viability assay; format: functional, cell-based
MCF7 [4] = assay: Potentiation of doxorubicin-mediated cytotoxicity in human MCF7 cells at 1 uM after 4 hrs by prestoblue cell viability assay; format: functional, cell-based
MCF7 [5] = assay: Effect on p38alpha protein level in human MCF7 cells; format: functional, cell-based
[6] = target: T1, Mitogen-activated protein kinase 14; assay: Inhibition of p38alpha MAPK after 40 mins by scintillation counting
[7] = target: Tyrosine-protein kinase ABL1 (Homo sapiens) (UniProt P00519); assay: Inhibition of human Abl assessed as remaining activity at 0.8 uM after 40 mins by scintillation counting
[8] = target: ALK tyrosine kinase receptor (Homo sapiens) (UniProt Q9UM73); assay: Inhibition of human ALK assessed as remaining activity at 0.8 uM after 40 mins by scintillation counting
[9] = target: 5'-AMP-activated protein kinase catalytic subunit alpha-1 (Homo sapiens) (UniProt Q13131); assay: Inhibition of human AMPKalpha1 assessed as remaining activity at 0.8 uM after 40 mins by scintillation counting
[10] = target: Calcium/calmodulin-dependent protein kinase type 1 (Homo sapiens) (UniProt Q14012); assay: Inhibition of human CaMKI assessed as remaining activity at 0.8 uM after 40 mins by scintillation counting
Chain of Calcium/calmodulin-dependent protein kinase type 1 (Homo sapiens) (Q14012 whole entry, looked up): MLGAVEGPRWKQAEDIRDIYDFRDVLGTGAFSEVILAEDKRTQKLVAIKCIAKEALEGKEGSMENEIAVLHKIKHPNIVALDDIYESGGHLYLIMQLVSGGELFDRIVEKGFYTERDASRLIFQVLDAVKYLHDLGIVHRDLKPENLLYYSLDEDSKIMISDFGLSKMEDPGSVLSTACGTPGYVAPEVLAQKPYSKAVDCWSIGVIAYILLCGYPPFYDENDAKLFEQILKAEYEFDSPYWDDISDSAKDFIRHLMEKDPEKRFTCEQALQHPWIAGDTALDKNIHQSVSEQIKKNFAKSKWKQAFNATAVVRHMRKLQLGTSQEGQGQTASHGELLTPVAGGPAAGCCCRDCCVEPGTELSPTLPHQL

[11] = target: CDK6/cyclin D3 (Homo sapiens) (UniProt P30281+Q00534); assay: Inhibition of human CDK6/cyclinD3 assessed as remaining activity at 0.8 uM after 40 mins by scintillation counting; format: protein-complex assay
[12] = target: Cyclin-dependent kinase 7/ cyclin H (Homo sapiens) (UniProt P51946+P50613); assay: Inhibition of human CDK7/cyclinH/MAT1 assessed as remaining activity at 0.8 uM after 40 mins by scintillation counting; format: protein-complex assay
[13] = target: CDK9/cyclin T1 (Homo sapiens) (UniProt O60563+P50750); assay: Inhibition of human CDK9/cyclin T1 assessed as remaining activity at 0.8 uM after 40 mins by scintillation counting; format: protein-complex assay
[14] = target: Serine/threonine-protein kinase Chk1 (Homo sapiens) (UniProt O14757); assay: Inhibition of human CHK1 assessed as remaining activity at 0.8 uM after 40 mins by scintillation counting
[15] = target: Casein kinase I isoform gamma-1 (Homo sapiens) (UniProt Q9HCP0); assay: Inhibition of human CK1gamma1 assessed as remaining activity at 0.8 uM after 40 mins by scintillation counting
Chain of Casein kinase I isoform gamma-1 (Homo sapiens) (Q9HCP0 whole entry, looked up, canonical isoform): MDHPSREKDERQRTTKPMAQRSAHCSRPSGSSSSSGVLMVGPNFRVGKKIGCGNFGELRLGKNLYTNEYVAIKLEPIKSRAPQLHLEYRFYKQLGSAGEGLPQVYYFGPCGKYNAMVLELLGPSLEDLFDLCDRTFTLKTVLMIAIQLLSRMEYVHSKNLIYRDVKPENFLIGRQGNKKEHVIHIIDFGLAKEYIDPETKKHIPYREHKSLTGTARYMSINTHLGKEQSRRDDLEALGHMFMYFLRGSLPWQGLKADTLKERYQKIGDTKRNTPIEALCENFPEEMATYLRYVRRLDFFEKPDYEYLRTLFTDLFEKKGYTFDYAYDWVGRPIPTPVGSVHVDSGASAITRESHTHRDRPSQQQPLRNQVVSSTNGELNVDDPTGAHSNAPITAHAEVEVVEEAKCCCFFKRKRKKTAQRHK

[16] = target: RAF proto-oncogene serine/threonine-protein kinase (Homo sapiens) (UniProt P04049); assay: Inhibition of human RAF assessed as remaining activity at 0.8 uM after 40 mins by scintillation counting
[17] = target: Ephrin type-A receptor 5 (Homo sapiens) (UniProt P54756); assay: Inhibition of human EphA5 assessed as remaining activity at 0.8 uM after 40 mins by scintillation counting
Chain of Ephrin type-A receptor 5 (Homo sapiens) (P54756 whole entry): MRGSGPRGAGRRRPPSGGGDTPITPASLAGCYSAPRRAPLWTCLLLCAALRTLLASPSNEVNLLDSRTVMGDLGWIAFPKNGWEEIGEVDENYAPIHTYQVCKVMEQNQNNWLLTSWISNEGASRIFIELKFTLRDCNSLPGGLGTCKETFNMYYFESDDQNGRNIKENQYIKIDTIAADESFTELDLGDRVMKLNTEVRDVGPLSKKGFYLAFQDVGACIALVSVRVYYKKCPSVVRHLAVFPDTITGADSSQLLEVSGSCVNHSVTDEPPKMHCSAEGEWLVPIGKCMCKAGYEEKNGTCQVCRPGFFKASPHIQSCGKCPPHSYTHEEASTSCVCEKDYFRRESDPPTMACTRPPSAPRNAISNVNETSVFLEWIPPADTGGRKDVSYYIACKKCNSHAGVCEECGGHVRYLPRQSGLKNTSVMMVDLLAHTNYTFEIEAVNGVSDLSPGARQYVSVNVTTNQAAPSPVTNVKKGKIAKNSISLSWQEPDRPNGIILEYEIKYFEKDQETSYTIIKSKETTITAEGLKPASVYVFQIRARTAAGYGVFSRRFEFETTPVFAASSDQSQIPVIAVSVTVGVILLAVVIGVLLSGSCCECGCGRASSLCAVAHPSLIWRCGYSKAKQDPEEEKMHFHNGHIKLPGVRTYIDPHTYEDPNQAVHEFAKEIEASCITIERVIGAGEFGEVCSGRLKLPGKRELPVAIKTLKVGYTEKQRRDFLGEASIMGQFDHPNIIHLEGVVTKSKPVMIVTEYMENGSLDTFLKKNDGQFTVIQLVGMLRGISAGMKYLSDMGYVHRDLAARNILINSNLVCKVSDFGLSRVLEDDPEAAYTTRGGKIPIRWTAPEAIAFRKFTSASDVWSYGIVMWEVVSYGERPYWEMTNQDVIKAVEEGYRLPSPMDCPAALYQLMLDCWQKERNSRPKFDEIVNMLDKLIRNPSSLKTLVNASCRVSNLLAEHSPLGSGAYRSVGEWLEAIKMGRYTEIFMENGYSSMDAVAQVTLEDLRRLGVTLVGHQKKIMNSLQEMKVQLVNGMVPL

[18] = target: Ephrin type-B receptor 4 (Homo sapiens) (UniProt P54760); assay: Inhibition of human EphB4 assessed as remaining activity at 0.8 uM after 40 mins by scintillation counting
[19] = target: Glycogen synthase kinase-3 beta (Homo sapiens) (UniProt P49841); assay: Inhibition of human GSK3beta assessed as remaining activity at 0.8 uM after 40 mins by scintillation counting
Chain of Glycogen synthase kinase-3 beta (Homo sapiens) (P49841 whole entry, looked up): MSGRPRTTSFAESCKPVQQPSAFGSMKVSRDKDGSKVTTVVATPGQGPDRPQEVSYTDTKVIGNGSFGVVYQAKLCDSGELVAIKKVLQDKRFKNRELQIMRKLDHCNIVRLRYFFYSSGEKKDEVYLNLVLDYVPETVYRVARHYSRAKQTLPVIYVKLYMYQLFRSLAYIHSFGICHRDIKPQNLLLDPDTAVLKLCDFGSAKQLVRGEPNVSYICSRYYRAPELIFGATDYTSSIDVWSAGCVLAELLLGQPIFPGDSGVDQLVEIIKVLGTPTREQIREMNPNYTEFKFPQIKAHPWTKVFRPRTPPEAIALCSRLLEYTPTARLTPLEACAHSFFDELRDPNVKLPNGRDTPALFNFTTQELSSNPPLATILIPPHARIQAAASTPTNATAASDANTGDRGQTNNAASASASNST

[20] = target: Inhibitor of nuclear factor kappa-B kinase subunit alpha (Homo sapiens) (UniProt O15111); assay: Inhibition of human IKKalpha assessed as remaining activity at 0.8 uM after 40 mins by scintillation counting
[21] = target: Mitogen-activated protein kinase 10 (Homo sapiens) (UniProt P53779); assay: Inhibition of human JNK3 assessed as remaining activity at 0.8 uM after 40 mins by scintillation counting
[22] = target: Vascular endothelial growth factor receptor 2 (Homo sapiens) (UniProt P35968); assay: Inhibition of human KDR assessed as remaining activity at 0.8 uM after 40 mins by scintillation counting
[23] = target: Tyrosine-protein kinase Lyn (Homo sapiens) (UniProt P07948); assay: Inhibition of human Lyn assessed as remaining activity at 0.8 uM after 40 mins by scintillation counting
[24] = target: MAP kinase-activated protein kinase 2 (Homo sapiens) (UniProt P49137); assay: Inhibition of human MAPKAP-K2 assessed as remaining activity at 0.8 uM after 40 mins by scintillation counting
Chain of MAP kinase-activated protein kinase 2 (Homo sapiens) (P49137 whole entry, looked up): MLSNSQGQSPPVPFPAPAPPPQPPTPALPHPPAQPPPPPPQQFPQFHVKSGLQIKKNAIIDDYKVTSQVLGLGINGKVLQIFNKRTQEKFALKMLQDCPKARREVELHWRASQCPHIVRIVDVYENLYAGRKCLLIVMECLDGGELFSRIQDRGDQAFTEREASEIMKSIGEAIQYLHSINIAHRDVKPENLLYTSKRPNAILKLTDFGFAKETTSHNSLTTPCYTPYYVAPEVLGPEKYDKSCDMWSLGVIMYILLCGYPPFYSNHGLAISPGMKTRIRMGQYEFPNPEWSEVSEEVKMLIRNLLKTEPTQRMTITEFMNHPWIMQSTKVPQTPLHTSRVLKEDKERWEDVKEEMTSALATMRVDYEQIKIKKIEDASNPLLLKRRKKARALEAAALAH

[25] = target: Dual specificity mitogen-activated protein kinase kinase 7 (Homo sapiens) (UniProt O14733); assay: Inhibition of human MKK7beta assessed as remaining activity at 0.8 uM after 40 mins by scintillation counting
[26] = target: MAP kinase-interacting serine/threonine-protein kinase 2 (Homo sapiens) (UniProt Q9HBH9); assay: Inhibition of human Mnk2 assessed as remaining activity at 0.8 uM after 40 mins by scintillation counting
Chain of MAP kinase-interacting serine/threonine-protein kinase 2 (Homo sapiens) (Q9HBH9 whole entry, looked up): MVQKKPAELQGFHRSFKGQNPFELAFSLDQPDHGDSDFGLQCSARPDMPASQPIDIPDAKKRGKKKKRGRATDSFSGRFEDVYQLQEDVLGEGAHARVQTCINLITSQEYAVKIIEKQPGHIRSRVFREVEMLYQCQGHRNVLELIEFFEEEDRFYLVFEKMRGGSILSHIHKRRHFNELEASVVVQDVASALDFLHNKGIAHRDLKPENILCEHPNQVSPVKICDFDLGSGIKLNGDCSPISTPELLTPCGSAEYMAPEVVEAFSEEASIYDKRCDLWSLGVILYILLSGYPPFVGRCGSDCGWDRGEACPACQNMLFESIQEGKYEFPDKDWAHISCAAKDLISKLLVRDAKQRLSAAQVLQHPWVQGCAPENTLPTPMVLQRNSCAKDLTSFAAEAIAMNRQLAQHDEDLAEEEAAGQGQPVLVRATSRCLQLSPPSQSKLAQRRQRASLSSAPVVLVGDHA

[27] = target: Ribosomal protein S6 kinase alpha-4 (Homo sapiens) (UniProt O75676); assay: Inhibition of human MSK2 assessed as remaining activity at 0.8 uM after 40 mins by scintillation counting
Chain of Ribosomal protein S6 kinase alpha-4 (Homo sapiens) (O75676 whole entry, looked up): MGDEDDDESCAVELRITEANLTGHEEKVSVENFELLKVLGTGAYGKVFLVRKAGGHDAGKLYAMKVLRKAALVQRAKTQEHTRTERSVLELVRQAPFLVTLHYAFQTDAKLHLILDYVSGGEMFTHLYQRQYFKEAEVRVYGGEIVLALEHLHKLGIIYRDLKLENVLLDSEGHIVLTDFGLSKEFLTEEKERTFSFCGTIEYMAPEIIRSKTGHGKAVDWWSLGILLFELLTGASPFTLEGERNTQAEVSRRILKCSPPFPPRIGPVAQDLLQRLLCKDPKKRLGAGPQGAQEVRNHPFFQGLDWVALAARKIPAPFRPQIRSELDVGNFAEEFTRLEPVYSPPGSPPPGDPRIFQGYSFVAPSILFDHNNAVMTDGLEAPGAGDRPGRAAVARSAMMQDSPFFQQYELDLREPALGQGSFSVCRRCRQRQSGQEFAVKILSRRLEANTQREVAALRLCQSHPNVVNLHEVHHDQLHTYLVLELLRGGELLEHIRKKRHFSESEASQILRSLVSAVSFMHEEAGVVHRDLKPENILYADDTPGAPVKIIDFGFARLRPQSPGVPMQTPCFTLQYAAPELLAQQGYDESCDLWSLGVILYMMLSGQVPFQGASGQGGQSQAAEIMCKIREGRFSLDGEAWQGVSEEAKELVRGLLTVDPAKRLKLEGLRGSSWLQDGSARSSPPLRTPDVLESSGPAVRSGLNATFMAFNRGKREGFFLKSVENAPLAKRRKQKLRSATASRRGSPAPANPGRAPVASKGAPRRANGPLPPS

[28] = target: Serine/threonine-protein kinase Nek2 (Homo sapiens) (UniProt P51955); assay: Inhibition of human NEK2 assessed as remaining activity at 0.8 uM after 40 mins by scintillation counting
[29] = target: RAC-alpha serine/threonine-protein kinase (Homo sapiens) (UniProt P31749); assay: Inhibition of human PKBalpha assessed as remaining activity at 0.8 uM after 40 mins by scintillation counting
Homo sapiens = species: Homo sapiens; assay: Inhibition of human PI3K assessed as remaining activity at 0.8 uM after 40 mins by scintillation counting
[30] = target: MAP kinase-activated protein kinase 5 (Homo sapiens) (UniProt Q8IW41); assay: Inhibition of human PRAK assessed as remaining activity at 0.8 uM after 40 mins by scintillation counting
[31] = target: Rho-associated protein kinase 1 (Homo sapiens) (UniProt Q13464); assay: Inhibition of human ROCK-I assessed as remaining activity at 0.8 uM after 40 mins by scintillation counting
[32] = target: Mitogen-activated protein kinase 12 (Homo sapiens) (UniProt P53778); assay: Inhibition of human SAPK3 assessed as remaining activity at 0.8 uM after 40 mins by scintillation counting
Chain of Mitogen-activated protein kinase 12 (Homo sapiens) (P53778 whole entry): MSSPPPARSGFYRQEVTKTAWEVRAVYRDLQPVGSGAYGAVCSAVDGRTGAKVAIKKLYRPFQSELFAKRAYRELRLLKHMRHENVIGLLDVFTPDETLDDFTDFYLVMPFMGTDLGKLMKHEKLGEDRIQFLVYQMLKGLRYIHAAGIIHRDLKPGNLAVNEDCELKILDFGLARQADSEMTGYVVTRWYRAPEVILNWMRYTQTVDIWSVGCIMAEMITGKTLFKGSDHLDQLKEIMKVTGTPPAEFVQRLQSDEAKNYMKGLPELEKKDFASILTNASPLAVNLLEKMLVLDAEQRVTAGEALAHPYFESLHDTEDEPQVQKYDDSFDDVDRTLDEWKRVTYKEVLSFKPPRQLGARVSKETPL

Structure (SMILES) | Activity [1] [%] | Activity (MDA-MB-436) | Activity (MCF7 [3]) | Activity (MCF7 [4]) | IC50 [6] [nM] | Activity [7] [%] | Activity [8] [%] | Activity [9] [%] | Activity [10] [%] | Activity [11] [%] | Activity [12] [%] | Activity [13] [%] | Activity [14] [%] | Activity [15] [%] | Activity [16] [%] | Activity [17] [%] | Activity [18] [%] | Activity [19] [%] | Activity [20] [%] | Activity [21] [%] | also measured
O=c1c(-c2ccc(F)cc2)c(-c2ccnc(NC3CCCCC3)c2)oc2ccccc12 | 116 | inactive | inactive | inactive | 34 | 106 | 91 | 102 | 96 | 99 | 101 | 93 | 104 | 97 | 83 | 104 | 98 | 124 | 100 | 24 | inhibition [2]: Active; Activity (MCF7 [5]): inactive; Activity [22]: 101%; Activity [23]: 98%; Activity [24]: 99%; Activity [25]: 99%; Activity [26]: 103%; Activity [27]: 95%; Activity [28]: 98%; Activity [29]: 107%; Activity (Homo sapiens): 100%; Activity [30]: 66%; Activity [31]: 106%; Activity [32]: 97%
CC(C)Nc1cc(-c2oc3ccccc3c(=O)c2-c2ccc(F)cc2)ccn1 | 109 | inactive | inactive | inactive | 17 | 111 | 88 | 97 | 94 | 100 | 100 | 96 | 98 | 94 | 73 | 103 | 97 | 132 | 106 | 21 | Activity [22]: 98%; Activity [23]: 101%; Activity [24]: 104%; Activity [25]: 120%; Activity [26]: 96%; Activity [27]: 89%; Activity [28]: 98%; Activity [29]: 100%; Activity (Homo sapiens): 100%; Activity [30]: 72%; Activity [31]: 94%; Activity [32]: 96%
